Source: ChEMBL document CHEMBL1129524, “Potent inhibitors of acyl-CoA:cholesterol acyltransferase. 2. Structure-activity relationships of novel N-(2,2-dimethyl-2,3-dihydrobenzofuran-7-yl)amides” (J Med Chem, 1996)

What was measured:
Rattus norvegicus [1] = experiment: Total cholesterol lowering activity tested by administered orally to rats at dose 10(mg/kg) once a day for 3 days; assay type: functional
Summary of the method: (§1)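 Male Wistar rats received the compound orally once daily for 3 days. Each night they ate a diet with 2% cholesterol, 1% cholic acid, 20% casein, 45% sucrose, 12% coconut oil, 4% KC flock, 1% vitamin mix, 7% mineral mix and 8% dried fish powder. Serum total cholesterol was then measured. Activity is the observed reduction as a percentage of the control-minus-normal difference.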

O-acyltransferase = O-acyltransferase (Oryctolagus cuniculus, UniProt G1SFD9); experiment: Inhibitory activity against Acyl coenzyme A:cholesterol acyltransferase 1 obtained from rabbit intestine microsomes
Summary of the method: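 Enzyme source was small-intestinal mucosa microsomes from cholesterol-fed rabbits. The substrate was [1-¹⁴C]oleoyl-CoA.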

Rattus norvegicus [2] = experiment: Total cholesterol lowering activity tested by administered orally to cholesterol fed rats at dose 0.3(mg/kg) once a day for 3 days; assay type: functional; summary of the method: as §1
Rattus norvegicus [3] = species: Rattus norvegicus; experiment: Inhibitory activity against foam cell formation (acetyl-LDL-induced cholesteryl ester accumulation) in rat peritoneal macrophages; assay type: functional
Summary of the method: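 Peritoneal macrophages were prepared from rats. The IC₅₀ was determined for inhibition of acetyl-human-LDL-induced cellular cholesteryl ester accumulation.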

[4] = biological target: Sterol O-acyltransferase 1 (Oryctolagus cuniculus); experiment: Inhibitory activity against Acyl coenzyme A:cholesterol acyltransferase 1 obtained from rabbit liver microsomes
Rattus norvegicus [5] = experiment: Total cholesterol lowering activity tested by administered orally to rats at dose 3(mg/kg) once a day for 3 days; assay type: functional; summary of the method: as §1
Rattus norvegicus [6] = experiment: Total cholesterol lowering activity tested by administered orally to rats at dose 1(mg/kg) once a day for 3 days; assay type: functional; summary of the method: as §1
Rattus norvegicus [7] = experiment: Total cholesterol lowering activity tested by administered orally to cholesterol fed rats at dose 3(mg/kg) once a day for 3 days; assay type: functional; summary of the method: as §1

Row | Compound | IC50 (O-acyltransferase) | other results
1 | Cc1cc(C)c(NC(=O)C(C)(C)CCCCCc2ccccc2)c2c1CC(C)(C)O2 | 120 nM | Change (Rattus norvegicus [1]): -66%
2 | CCCCCCCCCCC(C)(C)C(=O)Nc1c(OC)ccc2c1OCCC2=O | – | Change (Rattus norvegicus [2]): -66%; IC50 (Rattus norvegicus [3]): 160 nM; IC50 [4]: 16 nM
3 | CCCCCCCCCCC1(C(=O)Nc2c(C)ccc3c2OC(C)(C)C3)CCCC1 | 240 nM | Change (Rattus norvegicus [1]): -52%
4 | CCCCCCCCCCOc1ccc(C(=O)Nc2c(C)cc(C)c3c2OC(C)(C)C3)cc1 | 30 nM | Change (Rattus norvegicus [5]): 0%
5 | CCCCCCCCCCCCCCCC(=O)Nc1cccc2c1OC(C)(C)C2 | 890 nM | –
6 | CCCCCCCCCCC(C)(C)C(=O)Nc1c(C)c([N+](=O)[O-])c(C)c2c1OC(C)(C)C2 | 36 nM | –
7 | Cc1cc(C)c(NC(=O)c2ccc(OCCCCCCOc3ccc(Cl)cc3)cc2)c2c1CC(C)(C)O2 | > 200 nM | –
8 | CCCCCCCCCCC1(C(=O)Nc2c(C)cc(C)c3c2OC(C)(C)C3)CCCC1 | 170 nM | –
9 | CCCCCCCCCCCCC(C)(C)C(=O)Nc1c(C)cc(C)c2c1OC(C)(C)C2 | 33 nM | –
10 | Cc1cc(C)c(NC(=O)C(C)(C)CCCOc2ccc(Cl)cc2)c2c1CC(C)(C)O2 | 260 nM | –
11 | Cc1cc(C)c(NC(=O)C(C)(C)CCCCOCc2ccccc2)c2c1CC(C)(C)O2 | – | Change (Rattus norvegicus [1]): -50%
12 | CCCCCCCCCCCCCCCC(=O)Nc1c(C)cc(C)c2c1OC(C)(C)C2 | 26 nM | –
13 | Cc1cc(C)c(NC(=O)C(C)(C)CCCCCOc2ccc(Cl)cc2)c2c1CC(C)(C)O2 | 150 nM | Change (Rattus norvegicus [6]): -64%
14 | Cc1cc(C)c(NC(=O)C(C)(C)CCCCCCc2ccccc2)c2c1CC(C)(C)O2 | 81 nM | –
15 | Cc1cc(C)c(NC(=O)C(C)(C)CCCCCOc2ccccc2)c2c1CC(C)(C)O2 | 86 nM | –
16 | CCCCCCCCOc1ccc(C(=O)Nc2c(C)cc(C)c3c2OC(C)(C)C3)cc1 | > 200 nM | –

Row | Compound | IC50 (O-acyltransferase) | other results
17 | Cc1cc(C)c(NC(=O)C(C)(C)CCCCCCOc2ccc(Cl)cc2)c2c1CC(C)(C)O2 | 76 nM | Change (Rattus norvegicus [2]): -64%; Change (Rattus norvegicus [6]): -75%; IC50 (Rattus norvegicus [3]): 1500 nM
18 | Cc1cc(C)c(NC(=O)C(C)(C)CCCCc2ccccc2)c2c1CC(C)(C)O2 | 210 nM | –
19 | CCCOCCCCCCOc1ccc(C(=O)Nc2c(C)cc(C)c3c2OC(C)(C)C3)cc1 | > 200 nM | –
20 | CCCCCCCCCCC(C)(C)C(=O)Nc1c(C)c(N(C)C)c(C)c2c1OC(C)(C)C2 | – | Change (Rattus norvegicus [2]): -71%; Change (Rattus norvegicus [6]): -88%; IC50 (Rattus norvegicus [3]): 30 nM
21 | Cc1cc(C)c(NC(=O)C(C)(C)CCCCCCOCC(C)C)c2c1CC(C)(C)O2 | – | Change (Rattus norvegicus [1]): -62%
22 | Cc1cc(C)c(NC(=O)C(C)(C)CCCCOc2ccc(Cl)cc2)c2c1CC(C)(C)O2 | 330 nM | Change (Rattus norvegicus [1]): -61%
23 | Cc1ccc(OCCCCCCC(C)(C)C(=O)Nc2c(C)cc(C)c3c2OC(C)(C)C3)cc1 | 50 nM | –
24 | CCCCCCCCCCC(C)(C)C(=O)Nc1c(C)c(N)c(C)c2c1OC(C)(C)C2 | 59 nM | –
25 | CCCCCCCCC(C)(C)C(=O)Nc1c(C)cc(C)c2c1OC(C)(C)C2 | 140 nM | –
26 | CCCCCCCCCCCCOc1ccc(C(=O)Nc2c(C)cc(C)c3c2OC(C)(C)C3)cc1 | 90 nM | –
27 | Cc1cc(C)c(NC(=O)C(C)(C)CCCCCCN2CCCCC2)c2c1CC(C)(C)O2 | > 500 nM | –
28 | CCCCCCCCCCC1(C(=O)Nc2cccc3c2OC(C)(C)C3)CCCC1 | 500 nM | –
29 | CCCCCCCCCCC(C)(C)C(=O)Nc1c(C)cc(C)c2c1OC(C)(C)C2 | – | Change (Rattus norvegicus [2]): -44%; Change (Rattus norvegicus [6]): -61%; IC50 (Rattus norvegicus [3]): 650 nM
30 | CCCCCCCCCCC(C)(C)C(=O)Nc1c(OC)cc(OC)cc1OC [CL-976] | – | IC50 (Rattus norvegicus [3]): 3800 nM; Change (Rattus norvegicus [7]): -50%
31 | Cc1cc(C)c(NC(=O)C(C)(C)CCCc2ccc(CC(C)C)cc2)c2c1CC(C)(C)O2 | 40 nM | Change (Rattus norvegicus [5]): -57%
